Assay results as given in ChEMBL document CHEMBL1147648, “Substituted coumarins as potent 5-lipoxygenase inhibitors” (Bioorg Med Chem Lett, 2006).

How the values were obtained:
[1] = target: T1, Polyunsaturated fatty acid 5-lipoxygenase (Homo sapiens, UniProt P09917); test: Inhibition of human 5-LO
T1 sequence (P09917 whole entry): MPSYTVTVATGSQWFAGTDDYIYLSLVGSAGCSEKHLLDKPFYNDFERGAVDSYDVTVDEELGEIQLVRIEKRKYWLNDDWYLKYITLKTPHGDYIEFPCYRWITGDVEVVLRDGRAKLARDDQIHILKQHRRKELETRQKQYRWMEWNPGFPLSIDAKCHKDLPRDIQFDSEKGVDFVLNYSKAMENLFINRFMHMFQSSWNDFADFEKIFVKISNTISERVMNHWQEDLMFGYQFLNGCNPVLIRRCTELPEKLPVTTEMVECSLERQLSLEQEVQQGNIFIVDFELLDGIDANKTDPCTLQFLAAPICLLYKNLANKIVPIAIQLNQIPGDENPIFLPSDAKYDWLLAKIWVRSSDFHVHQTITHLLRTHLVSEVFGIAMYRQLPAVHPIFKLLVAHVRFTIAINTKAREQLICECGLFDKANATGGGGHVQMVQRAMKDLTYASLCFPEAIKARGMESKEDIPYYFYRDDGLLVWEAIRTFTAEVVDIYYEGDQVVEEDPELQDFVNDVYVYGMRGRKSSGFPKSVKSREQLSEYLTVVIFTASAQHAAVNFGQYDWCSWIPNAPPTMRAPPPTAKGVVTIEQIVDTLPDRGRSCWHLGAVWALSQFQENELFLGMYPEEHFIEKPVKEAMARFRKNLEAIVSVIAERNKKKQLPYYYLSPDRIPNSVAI

[2] = target: T1, Polyunsaturated fatty acid 5-lipoxygenase; test: Inhibition of LTB4 production in calcium ionophore A-23187-stimulated human whole blood; type: functional, tissue-based
[3] = target: T1, Polyunsaturated fatty acid 5-lipoxygenase; test: Inhibition of LTB4 production in calcium ionophore A-23187-stimulated human polymorphonuclear leukocyte; type: functional
[4] = Oral bioavailability in rat at 20 mg/kg, po; type: ADME, organism-based; settings: in vivo
Summary of the method: (§1)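 Rats dosed orally at 20 mg/kg in 0.5% methocel, given as the water-soluble sodium salt of the hydroxy-acid precursor that cyclizes to the coumarin.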

[5] = Cmax in squirrel monkey at 10 mg/kg, po after 2 hrs; type: ADME, organism-based, Saimiri sciureus; set-up: dose 10 mg/kg, route oral; settings: in vivo
[6] = target: T2, Polyunsaturated fatty acid 5-lipoxygenase (Rattus norvegicus) (UniProt P12527); test: Activity against carrageenan-induced inflammation in orally dosed rat pleural cavity assessed as inhibition of LTB4 biosynthesis after 2 hrs; type: functional, organism-based
T2 sequence (whole entry): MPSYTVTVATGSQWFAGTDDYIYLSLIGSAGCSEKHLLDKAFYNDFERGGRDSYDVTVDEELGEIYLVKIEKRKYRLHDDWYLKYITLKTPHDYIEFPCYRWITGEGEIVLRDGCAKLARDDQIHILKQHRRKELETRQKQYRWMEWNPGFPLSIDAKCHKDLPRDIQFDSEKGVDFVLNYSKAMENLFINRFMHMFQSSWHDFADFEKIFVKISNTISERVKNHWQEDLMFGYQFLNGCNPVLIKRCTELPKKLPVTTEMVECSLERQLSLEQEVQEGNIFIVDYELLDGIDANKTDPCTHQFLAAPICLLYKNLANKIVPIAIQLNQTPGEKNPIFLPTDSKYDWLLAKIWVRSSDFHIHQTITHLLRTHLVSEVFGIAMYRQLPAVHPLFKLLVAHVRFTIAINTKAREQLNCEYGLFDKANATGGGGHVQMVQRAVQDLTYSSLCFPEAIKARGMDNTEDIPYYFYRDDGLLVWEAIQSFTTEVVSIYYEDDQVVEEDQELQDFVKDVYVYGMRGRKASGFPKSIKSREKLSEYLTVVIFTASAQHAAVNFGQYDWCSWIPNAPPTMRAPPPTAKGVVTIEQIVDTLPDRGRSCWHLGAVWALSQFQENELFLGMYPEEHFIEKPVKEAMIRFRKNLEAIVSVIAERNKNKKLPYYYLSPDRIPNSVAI

[7] = Oral bioavailability in squirrel monkey at 10 mg/kg, po; type: ADME, organism-based, Saimiri sciureus; settings: in vivo
[8] = Cmax in rat at 20 mg/kg, po; type: ADME, organism-based; set-up: dose 20 mg/kg, route oral; settings: in vivo; summary of the method: as §1
[9] = system: Rattus norvegicus; test: Oral absorption in rat at 20 mg/kg, po; type: ADME, organism-based; set-up: dose 20 mg/kg, route oral; settings: in vivo; summary of the method: as §1

Row | IC50 [1] | IC50 [2] | IC50 [3] | SMILES | also measured
1 | 0.055 µM | 0.15 µM | 0.0019 µM | O=c1cc(-c2ccc(F)cc2)c2ccc(COc3cc(F)cc(C(O)(C(F)(F)F)C(F)(F)F)c3)cc2o1 | –
2 | 0.026 µM | 0.088 µM | 0.0005 µM | O=c1cc(-c2ccccc2)c2ccc(Sc3cc(F)cc(C(O)(C(F)(F)F)C(F)(F)F)c3)cc2o1 | –

Further lines, the compound ahead of its results:

Row | SMILES | IC50 [1] | IC50 [2] | IC50 [3] | also measured
3 | O=c1cc(-c2ccoc2)c2ccc(Sc3cc(F)cc(C(O)(C(F)(F)F)C(F)(F)F)c3)cc2o1 | 0.009 µM | 0.052 µM | 0.0008 µM | –
4 | O=C([O-])/C=C(/c1ccc(F)cc1)c1ccc(Sc2cc(F)cc(C(O)(C(F)(F)F)C(F)(F)F)c2)cc1[O-].[Na+].[Na+] | – | – | – | bioavailability [4]: 100%; Cmax [5]: 1.2 µM; ED50 [6]: 1.6 mg/kg; bioavailability [7]: 30%; Cmax [8]: 16 µM
5 | O=c1cc(-c2ccc(F)cc2)c2ccc(Sc3cc(F)cc(C(O)(C(F)(F)F)C(F)(F)F)c3)cc2o1 | – | – | – | Fa [9]: Not Active
6 | O=c1cc(-c2ccoc2)c2ccc(COc3cc(F)cc([C@]4(O)C[C@H]5CO[C@@H](C4)O5)c3)cc2o1 | 0.2 µM | 0.048 µM | 0.003 µM | –
